From ChEMBL document CHEMBL2434874, “Synthesis and antiproliferative activity of benzofuran-based analogs of cercosporamide against non-small cell lung cancer cell lines” (Eur J Med Chem, 2013)

Experiments:
[1] = Cytotoxicity against human NSCLC-N6 cells expressing mutant p53 by MTT assay; type: functional, cell-based
In short: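 Cells grown in RPMI 1640 and seeded in 96-well plates (NSCLC-N6 at 10⁵ cells/mL). Cells exposed to drug continuously. Growth measured colorimetrically by mitochondrial reduction of MTT to formazan, with solubilized formazan read at 570 nm. Eight replicates per concentration; control growth from 8 determinations.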

A549 = test: Cytotoxicity against human A549 cells expressing wild type p53 by MTT assay; type: functional, cell-based
[2] = Homo sapiens, NSCLC-N6, read-out: IC50
[3] = Homo sapiens, A549, read-out: IC50

Row | SMILES | IC50 [1, 2] [µM] | IC50 (A549; [3]) [µM] | IC50 ([1]; nsclc-n6) | IC50 (A549; a549)
1 | COc1cc(OC)c2c(C)c(C(N)=O)oc2c1C(N)=O | 22.6 | 39.4 |  | 
2 | COc1cc(OC)c2c(C)c(C=O)oc2c1 |  |  | Not Active | Not Active
3 | COc1cc(OC)c2c(C)c(C=O)oc2c1Br |  | 49.5 | Not Active | 
4 | COc1cc(OC)c2c(C)c(C=O)oc2c1C#N |  |  | Not Active | Not Active
5 | COc1cc(OC)c2c(C)c(C=O)oc2c1C(N)=O | 44.4 | 63.8 |  | 
6 | Cc1c(C=O)oc2c(C(N)=O)c(O)cc(O)c12 | 60.8 | 108 |  | 
7 | CCOC(=O)c1oc2cc(OCc3ccccc3)cc(OCc3ccccc3)c2c1C | > 72 | > 72 |  | 
8 | Cc1c(C=O)oc2cc(OCc3ccccc3)cc(OCc3ccccc3)c12 | > 80.6 | > 80.6 |  | 
9 | CCOC(=O)c1oc2cc(O)cc(O)c2c1C | 65.6 | 68.6 |  | 
10 | Cc1c(C=O)oc2cc(O)cc(O)c12 |  |  | Not Active | Not Active
11 | CCOC(=O)c1oc2c(C(N)=O)c(OCc3ccccc3)cc(OCc3ccccc3)c2c1C | < 7.2 | < 7.2 |  | 
12 | CCOC(=O)c1oc2c(C(N)=O)c(O)cc(O)c2c1C | 32.9 | 24 |  | 
13 | CCOC(=O)c1oc2cc(OC)cc(OC)c2c1C |  |  | Not Active | Not Active
14 | CCOC(=O)c1oc2c(Br)c(OC)cc(OC)c2c1C | > 87.4 | > 87.4 |  | 
15 | CCOC(=O)c1oc2c(C#N)c(OC)cc(OC)c2c1C |  |  | Not Active | Not Active
16 | CCOC(=O)c1oc2c(C(N)=O)c(OC)cc(OC)c2c1C |  |  | Not Active | Not Active
17 | CCCNC(=O)c1oc2c(C(N)=O)c(OC)cc(OC)c2c1C | > 93.6 | > 93.6 |  | 
18 | COc1cc(OC)c2c(C)c(C(=O)NCc3ccccc3)oc2c1C(N)=O | > 81.4 | 54.8 |  | 
19 | COc1cc(OC)c2c(C)c(C(=O)Nc3ccccc3)oc2c1C(N)=O | < 9.3 | < 9.3 |  | 
20 | COc1cc(OC)c2c(C)c(C(=O)Nc3ccccn3)oc2c1C(N)=O | > 84.4 | > 84.4 |  | 
21 | COc1cc(OC)c2c(C)c(C(=O)Nc3ccncc3)oc2c1C(N)=O | < 9.3 | < 9.3 |  | 
